{"source": "paper PMC10023024", "about": "(Clinical Pharmacokinetics, 2023)", "format": "in vivo, human", "summary_of_the_method": "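Tablets co-formulated with SNAC, 3 mg on Days 1–5 then 7 mg on Days 6–10. Reference arm: ≥6 h overnight fast, 8 am dose, 30-min post-dose fast. Other arms: ~760 kcal meal, then 2/4/6 h fast, 8 pm dose, 30-min or overnight post-dose fast. Plasma sampled 10 min–24 h after 10th dose and measured by validated LC-MS/MS. AUC0–24h by linear trapezoidal method; log values back-transformed to geometric-mean ratios with 95% CI.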", "key": {"[1]": {"conditions": "2 h–30 min, 4 h–30 min and 6 h–30 min arms vs night–30 min, p < 0.0001"}}}
{"smiles": "CC[C@H](C)[C@H](NC(=O)[C@H](Cc1ccccc1)NC(=O)[C@H](CCC(=O)O)NC(=O)[C@H](CCCCNC(=O)COCCOCCNC(=O)COCCOCCNC(=O)CC[C@H](NC(=O)CCCCCCCCCCCCCCCCC(=O)O)C(=O)O)NC(=O)[C@H](C)NC(=O)[C@H](C)NC(=O)[C@H](CCC(N)=O)NC(=O)CNC(=O)[C@H](CCC(=O)O)NC(=O)[C@H](CC(C)C)NC(=O)[C@H](Cc1ccc(O)cc1)NC(=O)[C@H](CO)NC(=O)[C@H](CO)NC(=O)[C@@H](NC(=O)[C@H](CC(=O)O)NC(=O)[C@H](CO)NC(=O)[C@@H](NC(=O)[C@H](Cc1ccccc1)NC(=O)[C@@H](NC(=O)CNC(=O)[C@H](CCC(=O)O)NC(=O)C(C)(C)NC(=O)[C@@H](N)Cc1cnc[nH]1)[C@@H](C)O)[C@@H](C)O)C(C)C)C(=O)N[C@@H](C)C(=O)N[C@@H](Cc1c[nH]c2ccccc12)C(=O)N[C@@H](CC(C)C)C(=O)N[C@H](C(=O)N[C@@H](CCCNC(=N)N)C(=O)NCC(=O)N[C@@H](CCCNC(=N)N)C(=O)NCC(=O)O)C(C)C", "note": "[oral semaglutide, semaglutide]", "values": [{"measurement": "AUC0–24h Day 10 estimated treatment ratio range", "setting": "[1]", "value": "0.12–0.43"}, {"measurement": "Cmax Day 10 estimated treatment ratio range", "setting": "[1]", "value": "0.12–0.44"}, {"measurement": "reduction of exposure to semaglutide compared with reference arm (night–30 min)", "setting": "all alternative treatment arms, even 6 h–30 min", "value": "more than 50%"}, {"measurement": "median Tmax on Day 10, range across treatment arms", "setting": "all five treatment arms", "value": "48 to 60", "unit": "min"}]}
